Laboratory results as given in PubChem BioAssay.
Some of the results follow. Calls of active or inactive are those of the source.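 How the source made its calls: active means primary screen active, with duplicate mean exceeding buffer control mean plus 3 SD of buffer wells (cut at about 28% in these data); inactive means the rest.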

molecular target: Potassium voltage-gated channel subfamily KQT member 1 (Homo sapiens) (UniProt P51787); experiment: KCNQ1 potassium channel inhibitors, confirmation, cell-based, Tl flux, duplicate (AID 588353); conditions: KCNQ1 cell line, FluxOR thallium flux fluorescence, at 10 µM, stronger effect = higher value;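 further: 0% = buffer control ratio and 100% = XE991 inhibitor control ratio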
Outline: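 Material: KCNQ1 CHO cells; also added: Thallium-potassium depolarizing stimulus buffer; timing: dye loading 90 min, compound 20 min, both room temperature; signal: FluxOR thallium flux fluorescence, 10 s baseline plus 110 s; evaluation: percent inhibition relative to buffer and XE991; benchmarks: buffer and XE991; repeats: duplicates, mean used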

Chain of Potassium voltage-gated channel subfamily KQT member 1 (Homo sapiens) (P51787 whole entry, looked up): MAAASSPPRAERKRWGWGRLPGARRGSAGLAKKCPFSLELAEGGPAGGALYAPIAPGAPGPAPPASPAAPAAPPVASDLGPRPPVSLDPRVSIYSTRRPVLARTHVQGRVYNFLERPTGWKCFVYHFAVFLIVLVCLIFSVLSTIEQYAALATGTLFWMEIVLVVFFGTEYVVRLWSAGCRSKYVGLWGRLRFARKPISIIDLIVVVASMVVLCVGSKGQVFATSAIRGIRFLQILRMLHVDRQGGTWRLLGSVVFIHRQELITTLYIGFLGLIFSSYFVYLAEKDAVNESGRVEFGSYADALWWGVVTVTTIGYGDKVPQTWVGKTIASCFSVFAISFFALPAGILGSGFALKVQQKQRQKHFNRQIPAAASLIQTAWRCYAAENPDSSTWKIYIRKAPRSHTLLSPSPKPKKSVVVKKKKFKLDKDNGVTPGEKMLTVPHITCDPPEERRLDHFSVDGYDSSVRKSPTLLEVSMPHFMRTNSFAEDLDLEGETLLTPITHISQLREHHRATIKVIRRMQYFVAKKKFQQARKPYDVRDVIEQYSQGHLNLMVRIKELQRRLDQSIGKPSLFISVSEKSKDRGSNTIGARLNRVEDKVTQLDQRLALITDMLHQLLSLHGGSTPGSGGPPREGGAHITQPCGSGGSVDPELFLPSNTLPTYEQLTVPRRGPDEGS

inhibition, inactive:
CCOc1ccc(CN2CCN(Cc3c[nH]c4ccccc34)CC2)cc1 0% [the number is a placeholder, only the call stands]
Cc1oc2c(F)c(F)c(F)c(F)c2c1S(=O)(=O)Nc1cccc(C(F)(F)F)c1 0% [the number is a placeholder, only the call stands]
O=C1CCc2cc(S(=O)(=O)N3CCC(C(=O)NCc4ccccc4Cl)CC3)ccc2N1 0% [the number is a placeholder, only the call stands]

inhibition, active:
O=C(NCCc1ccccc1)c1ccc2c(c1)N(Cc1ccccc1)CCS2 71.5%
COc1ccc(S(=O)(=O)/N=C2\C=C(NS(=O)(=O)c3ccccc3)C(=O)c3ccccc32)cc1 31.5%
CCn1c(C)c(C)c2cc(C(=O)N3CCN(c4cccc(C)c4C)CC3)ccc21 106%
Cc1cccc(-n2cc(CN3CCN(C(=O)c4ncn[nH]4)CC3)c(-c3cccc(F)c3)n2)c1 45.5%
CCOC(=O)C1CCN(c2ncnc3c2oc2ccc(Br)cc23)CC1 150%
CCc1noc(C)c1C(=O)Oc1ccc(N(C)S(=O)(=O)c2ccc(C)c(C)c2)cc1 108%
S=C(NCC1CCCO1)N1CCN(c2ccc(Cl)c(Cl)c2)CC1 (stereo not given) 101%
O=C(Nc1ccc2ccccc2c1)Nc1ccc2snnc2c1 41.5%
CC1CCCN(C(C(=O)Nc2ccc(C(C)C)cc2)c2ccc3c(c2)OCO3)C1 (stereo not given) 132%
COc1ccc(-c2csc3ncnc(N4CCN(S(=O)(=O)c5cccc(F)c5)CC4)c23)cc1 92.5%
Cc1cc(Br)ccc1NC(=O)c1cnc(N2CCN(c3ccccn3)CC2)c2ccccc12 89%
Cc1nc(N2CCN(c3ccccn3)CC2)c2c(C)c(C(=O)Nc3ccc(F)cc3)sc2n1 146%
CC(C)OC(=O)C(C#N)c1nc2ccccc2nc1N1CCN(Cc2ccccc2)CC1 (stereo not given) 148%
CC(C)OCCCNc1ncnc2c1[nH]c1ccc(F)cc12 95.5%
CCSc1nsc(NC(=O)Nc2cccc(C(C)=O)c2)n1 112%
COc1ccc(Cl)cc1NC(=O)C(C)N1CCc2ccccc21 (stereo not given) 114%
Cc1nc(N2CCN(c3ccccn3)CC2)c2c(C)c(C(=O)Nc3ccc(F)c(Cl)c3)sc2n1 160%
Cn1nc(-c2ccc(Cl)cc2)c2cc(C(=O)NCc3ccco3)sc21 70.5%
Cc1ccc(S(=O)(=O)Nc2ccc3ncccc3c2)cc1 76.5%
Cc1nc2ccccc2cc1OCc1ccc(F)cc1 126%
COc1ccc(-c2cc(C(F)(F)F)nc(S(C)(=O)=O)n2)cc1OC 27%
C=CCSc1nsc(NC(=O)Nc2cccc(C(C)=O)c2)n1 100%
COc1ccc(Nc2ncnc3sc(-c4ccccc4)cc23)c(OC)c1 82.5%
CCC(=C/c1sc2ccc3ccccc3c2[n+]1C)/C=C1\Sc2ccc3ccccc3c2N1C 57.5%
Clc1cccc(-c2nc(NCC3CCCO3)c3ccccc3n2)c1 (stereo not given) 116%
Cn1nccc1C(=O)NC1CCCc2c1cnn2-c1ccc(F)cc1F (stereo not given) 90%
O=C(CCN1c2ccccc2Sc2ccccc21)Nc1ccccc1 164%
S=C(Nc1cccc(Cl)c1)Nc1ccc2c(c1)OCCO2 81%
COC(=O)c1ccc(NC(=O)Nc2ccc(C)cc2)cc1 62.5%
Cc1cc(C)cc(NC(=O)NC2CCCCCCC2)c1 146%
CCN(CC)CC(=O)Nc1sc2c(c1C(=O)c1ccccc1C)CCC2 104%
CC(C)(CCl)C(=O)Nc1ccc(Sc2ccc(F)cc2)cc1 166%
C=CCOC(=O)C1=C(C)NC(SCC(=O)OCC)=C(C#N)C1c1ccc(C)cc1 (stereo not given) 124%
O=C(Nc1ccc(Cl)c(Cl)c1)N1CC=C(c2ccccc2)CC1 122%
O=C(NC(=S)Nc1ccccc1C(=O)O)c1ccc(-c2ccc(Br)cc2)o1 56%
Cc1cccc(NC(=S)Nc2ccc(Cl)c(Cl)c2)c1 49%
CCOC(=O)c1cnc(SC)nc1Sc1ccc(Cl)cc1Cl 97.5%
